Converted amounts (≈) assume the structure as drawn.
Assays:
Enterococcus faecalis [1] = experiment: Antibacterial activity determined against Enterococcus faecalis ATCC 23241; assay type: functional
How it was run: (§1)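 Broth microdilution: an overnight-culture bacterial suspension was added to compound in 2.5% DMSO in water, giving a final inoculum of about 10^2–10^3 CFU/well. Plates were incubated 20–24 h at 37 °C, and growth relative to a no-compound control was read as A595. MIC was given as a range: complete inhibition at the upper concentration, viable cells at the lower.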

Streptococcus pyogenes = experiment: Antibacterial activity determined against gram-positive Streptococcus pyogenes 49399; assay type: functional; how it was run: as §1
Enterococcus faecalis [2] = experiment: Antibacterial activity determined against Enterococcus faecalis ATCC 49757; assay type: functional; how it was run: as §1
Proteus vulgaris = experiment: Antibacterial activity determined against gram-negativeP. vulgaris 8427; assay type: functional; how it was run: as §1
Staphylococcus aureus [3] = experiment: Antibacterial activity determined against Staphylococcus aureus; assay type: functional; how it was run: as §1
Enterococcus hirae = experiment: Antibacterial activity determined against gram-positive Enterococcus hirae 29212; assay type: functional; how it was run: as §1
Candida albicans [4] = experiment: Antibacterial activity determined against Candida albicans 10231; assay type: functional
How it was run: as §1, with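 “Candida albicans:” for “Broth microdilution:”, “yeast” for “bacterial”, “40–48” for “20–24”, “25” for “37”, “versus” for “relative to”, “higher” for “upper”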

Enterococcus faecalis [5] = experiment: Antibacterial activity determined against Enterococcus faecalis ATCC 828; assay type: functional; how it was run: as §1
Escherichia coli [6] = experiment: Antibacterial activity determined against gram-negativeE. coli 25922; assay type: functional; how it was run: as §1
Enterococcus faecalis [7] = experiment: Antibacterial activity determined against Enterococcus faecalis ATCC 4200; assay type: functional; how it was run: as §1
Pseudomonas aeruginosa = experiment: Antibacterial activity determined against gram-negativeP. aeruginosa 25416; assay type: functional; how it was run: as §1
Enterococcus faecalis [8] = experiment: Antibacterial activity determined against Enterococcus faecalis ATCC 11823; assay type: functional; how it was run: as §1
Klebsiella pneumoniae = experiment: Antibacterial activity determined against gram-negativeK. pneumoniae 13383; assay type: functional; how it was run: as §1
[9] = Inhibition of bacterial transcription/translation
Enterococcus faecium [10] = experiment: Antibacterial activity determined against Enterococcus faecium ATCC 882; assay type: functional; how it was run: as §1
Streptococcus pneumoniae = experiment: Antibacterial activity determined against gram-positive Streptococcus pneumoniae 6303; assay type: functional; how it was run: as §1
Staphylococcus aureus [11] = experiment: Antibacterial activity determined against gram-positive Staphylococcus aureus 13709; assay type: functional; how it was run: as §1
Escherichia coli [12] = experiment: Antibacterial activity determined against Escherichia coli; assay type: functional; how it was run: as §1
Enterococcus faecium [13] = experiment: Antibacterial activity determined against Enterococcus faecium ATCC 6569; assay type: functional; how it was run: as §1
Candida albicans [14] = experiment: Antifungal activity determined against Candida albicans 10231; assay type: functional
How it was run: as §1, with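 “Candida albicans:” for “Broth microdilution:”, “yeast” for “bacterial”, “40–48” for “20–24”, “25” for “37”, “versus” for “relative to”, “higher” for “upper”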

Compound | MIC (Enterococcus faecalis [1]) | MIC (Streptococcus pyogenes) | MIC (Enterococcus faecalis [2]) | MIC (Proteus vulgaris) | MIC (Staphylococcus aureus [3]) | MIC (Enterococcus hirae) | MIC (Candida albicans [4]) | MIC (Enterococcus faecalis [5]) | MIC (Escherichia coli [6]) | MIC (Enterococcus faecalis [7]) | MIC (Pseudomonas aeruginosa) | MIC (Enterococcus faecalis [8]) | MIC (Klebsiella pneumoniae) | IC50 [9] | MIC (Enterococcus faecium [10]) | MIC (Streptococcus pneumoniae) | MIC (Staphylococcus aureus [11]) | MIC (Escherichia coli [12]) | MIC (Enterococcus faecium [13]) | MIC (Candida albicans [14])
Clc1cc2nc(C3CCNCC3)n(Cc3ccc(CNC4CCNCC4)cc3)c2cc1Cl | 12 µM (≈ 5.67 µg/mL) | 6 µM (≈ 2.83 µg/mL) | 12 µM (≈ 5.67 µg/mL) | 25 µM (≈ 11.8 µg/mL) | 6 µM (≈ 2.83 µg/mL) | 3 µM (≈ 1.42 µg/mL) | 50 µM (≈ 23.6 µg/mL) | 12 µM (≈ 5.67 µg/mL) | 12 µM (≈ 5.67 µg/mL) | 12 µM (≈ 5.67 µg/mL) | 12 µM (≈ 5.67 µg/mL) | 12 µM (≈ 5.67 µg/mL) | 12 µM (≈ 5.67 µg/mL) | > 100 µM | 12 µM (≈ 5.67 µg/mL) | 12 µM (≈ 5.67 µg/mL) | 6 µM (≈ 2.83 µg/mL) | 12 µM (≈ 5.67 µg/mL) | 12 µM (≈ 5.67 µg/mL) | –
O=C1c2ccccc2C(=O)N1Cc1ccc(Cn2c(C3CCNCC3)nc3cc(Cl)c(Cl)cc32)cc1 | 6 µM (≈ 3.12 µg/mL) | 12 µM (≈ 6.23 µg/mL) | 6 µM (≈ 3.12 µg/mL) | 25 µM (≈ 13 µg/mL) | 6 µM (≈ 3.12 µg/mL) | 3 µM (≈ 1.56 µg/mL) | – | 6 µM (≈ 3.12 µg/mL) | 6 µM (≈ 3.12 µg/mL) | 6 µM (≈ 3.12 µg/mL) | 12 µM (≈ 6.23 µg/mL) | 3 µM (≈ 1.56 µg/mL) | 25 µM (≈ 13 µg/mL) | > 100 µM | 6 µM (≈ 3.12 µg/mL) | 6 µM (≈ 3.12 µg/mL) | 6 µM (≈ 3.12 µg/mL) | 6 µM (≈ 3.12 µg/mL) | 3 µM (≈ 1.56 µg/mL) | 50 µM (≈ 26 µg/mL)
NC1CCN(Cc2ccc(Cn3c(C4CCNCC4)nc4cc(Cl)c(Cl)cc43)cc2)CC1 | 12 µM (≈ 5.67 µg/mL) | 6 µM (≈ 2.83 µg/mL) | 12 µM (≈ 5.67 µg/mL) | 25 µM (≈ 11.8 µg/mL) | 6 µM (≈ 2.83 µg/mL) | 3 µM (≈ 1.42 µg/mL) | – | 12 µM (≈ 5.67 µg/mL) | 50 µM (≈ 23.6 µg/mL) | 12 µM (≈ 5.67 µg/mL) | 12 µM (≈ 5.67 µg/mL) | 12 µM (≈ 5.67 µg/mL) | 25 µM (≈ 11.8 µg/mL) | 60 µM | 12 µM (≈ 5.67 µg/mL) | 25 µM (≈ 11.8 µg/mL) | 6 µM (≈ 2.83 µg/mL) | 50 µM (≈ 23.6 µg/mL) | 6 µM (≈ 2.83 µg/mL) | 50 µM (≈ 23.6 µg/mL)
Clc1cc2nc(C3CCNCC3)n(Cc3ccc(CN4CCCNCC4)cc3)c2cc1Cl | 12 µM (≈ 5.67 µg/mL) | 6 µM (≈ 2.83 µg/mL) | 6 µM (≈ 2.83 µg/mL) | 25 µM (≈ 11.8 µg/mL) | 6 µM (≈ 2.83 µg/mL) | 3 µM (≈ 1.42 µg/mL) | – | 12 µM (≈ 5.67 µg/mL) | 12 µM (≈ 5.67 µg/mL) | 12 µM (≈ 5.67 µg/mL) | 25 µM (≈ 11.8 µg/mL) | 12 µM (≈ 5.67 µg/mL) | 12 µM (≈ 5.67 µg/mL) | > 100 µM | 12 µM (≈ 5.67 µg/mL) | 12 µM (≈ 5.67 µg/mL) | 6 µM (≈ 2.83 µg/mL) | 12 µM (≈ 5.67 µg/mL) | 6 µM (≈ 2.83 µg/mL) | > 100 µM
NCCCNCc1ccc(Cn2c(C3CCNCC3)nc3cc(Cl)c(Cl)cc32)cc1 | 25 µM (≈ 11.2 µg/mL) | 6 µM (≈ 2.68 µg/mL) | 12 µM (≈ 5.36 µg/mL) | – | 12 µM (≈ 5.36 µg/mL) | 6 µM (≈ 2.68 µg/mL) | – | 12 µM (≈ 5.36 µg/mL) | 50 µM (≈ 22.3 µg/mL) | 25 µM (≈ 11.2 µg/mL) | 25 µM (≈ 11.2 µg/mL) | 12 µM (≈ 5.36 µg/mL) | 25 µM (≈ 11.2 µg/mL) | 20 µM | 25 µM (≈ 11.2 µg/mL) | 25 µM (≈ 11.2 µg/mL) | 12 µM (≈ 5.36 µg/mL) | 50 µM (≈ 22.3 µg/mL) | 12 µM (≈ 5.36 µg/mL) | > 100 µM

Reference: ChEMBL document CHEMBL1136237, “2-piperidin-4-yl-benzimidazoles with broad spectrum antibacterial activities” (2003)
